{"source": "ChEMBL document CHEMBL4765486", "about": "“Novel Nonsecosteroidal Vitamin D Receptor Modulator Combined with Gemcitabine Enhances Pancreatic Cancer Therapy through Remodeling of the Tumor Microenvironment” (J Med Chem, 2021)", "key": {"[1]": {"test_system": "LTC-14", "assay": "Inhibition of rat LTC-14 cell activation assessed decrease in TGF-beta1 induced Colla1 mRNA expression at 0.5 uM incubated for 24 hrs by q-PCR analysis", "assay_type": "functional", "outline": "(§1)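 Immortalized rat PSC line LTC-14, about 1×10^5 cells per well, was grown 24 h at 37 °C in 5% CO2. Cells then received compound (0.5 μM) plus TGF-β1 for 24 h; TGF-β1 is stated as 0.5 ng/mL in the text and 5 ng/mL in the methods. Col1a1 and Acta2 mRNA were measured by RT-qPCR. Mean ± SD versus TGF-β1 alone.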"}, "[2]": {"test_system": "LTC-14", "assay": "Inhibition of rat LTC-14 cells activation assessed decrease in TGF-beta1 induced Acta2 mRNA expression at 0.5 uM incubated for 24 hrs by q-PCR analysis", "assay_type": "functional, cell-based", "outline": "as §1"}, "[3]": {"test_system": "LTC-14", "assay": "Inhibition of rat LTC-14 cells interaction with DSL-6A/C1 cells in conditioned media assessed as inhibition of PDGF-A protein expression at 0.5 uM measured after 24 hrs by Western blot analysis", "assay_type": "functional, cell-based", "outline": "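LTC-14 cells were treated for 24 h with DSL-6A/C1 conditioned medium plus compound (0.5 μM). Proteins were separated on 10% SDS-PAGE, transferred to PVDF and probed with rabbit anti-PDGF-A or anti-POSTN, with β-actin as loading reference.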"}, "[4]": {"test_system": "LTC-14", "assay": "Inhibition of rat LTC-14 cells activation assessed as inhibition of Fgf mRNA expression at 0.5 uM treated under conditioned media of DSL-6A/C1 cells for 24 hrs by q-PCR analysis", "assay_type": "functional, cell-based", "outline": "(§2)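 LTC-14 PSCs were exposed for 24 h to conditioned medium from rat DSL-6A/C1 cancer cells containing compound at 0.5 μM. Pdgfa, Pdgfb, Fgf2, Hgf and Periodin mRNA were quantified by RT-qPCR. Three repeats, mean ± SD versus CM alone.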"}, "[5]": {"test_system": "LTC-14", "assay": "Inhibition of rat LTC-14 cells activation assessed as inhibition of Hgf mRNA expression at 0.5 uM treated under conditioned media of DSL-6A/C1 cells for 24 hrs by q-PCR analysis", "assay_type": "functional, cell-based", "outline": "as §2"}, "[6]": {"test_system": "LTC-14", "assay": "Inhibition of rat LTC-14 cells activation assessed as inhibition of Periodin-mRNA expression at 0.5 uM treated under conditioned media of DSL-6A/C1 cells for 24 hrs by q-PCR analysis", "assay_type": "functional, cell-based", "outline": "as §2"}, "[7]": {"test_system": "DSL-6A/C1", "assay": "Antiproliferative activity against rat DSL-6A/C1 cells assessed as reduction in cell viability at 0.5 uM incubated for 24 hrs compound treated LTC-14-CM cells by MTT assay", "assay_type": "functional, cell-based", "outline": "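LTC-14 PSCs were pretreated with compound for 24 h. Their collected supernatant was used to culture DSL-6A/C1 cells, and proliferation was read by MTT: 4 h incubation with MTT (5 mg/mL stock), absorbance at 570 nm. Run in triplicate, compared with untreated PSC-CM.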"}, "[8]": {"test_system": "DSL-6A/C1", "assay": "Antiproliferative activity against rat DSL-6A/C1 cells assessed as reduction in cell viability at 0.5 uM treated with conditioned media of LTC-14 cells for 24 hrs by MTT assay", "assay_type": "functional, cell-based", "outline": "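Rat pancreatic cancer DSL-6A/C1 cells were cultured in supernatant from LTC-14 PSCs (PSC-CM) with compound added at 0.5 μM for 24 h. Viability was then read by MTT: 4 h incubation with MTT (5 mg/mL stock), absorbance at 570 nm. Run in triplicate, compared with PSC-CM alone.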"}, "[9]": {"test_system": "LTC-14", "assay": "Inhibition of rat LTC-14 cells activation assessed as reduction in ECM deposition resulting in doxorubicin accumulation in PSC spheres pretreated with compounds followed by doxorubicin addition by laser confocal microscopy analysis", "assay_type": "functional, cell-based", "outline": "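LTC-14 cells were grown in 3D culture to form PSC spheres and treated with compounds. Fluorescent doxorubicin was then added, and its penetration into the spheres was imaged by laser confocal microscopy. Three repeats, versus untreated control.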"}, "[10]": {"target": "T1, Vitamin D3 receptor (Homo sapiens) (UniProt P11473)", "T1 sequence (whole entry)": "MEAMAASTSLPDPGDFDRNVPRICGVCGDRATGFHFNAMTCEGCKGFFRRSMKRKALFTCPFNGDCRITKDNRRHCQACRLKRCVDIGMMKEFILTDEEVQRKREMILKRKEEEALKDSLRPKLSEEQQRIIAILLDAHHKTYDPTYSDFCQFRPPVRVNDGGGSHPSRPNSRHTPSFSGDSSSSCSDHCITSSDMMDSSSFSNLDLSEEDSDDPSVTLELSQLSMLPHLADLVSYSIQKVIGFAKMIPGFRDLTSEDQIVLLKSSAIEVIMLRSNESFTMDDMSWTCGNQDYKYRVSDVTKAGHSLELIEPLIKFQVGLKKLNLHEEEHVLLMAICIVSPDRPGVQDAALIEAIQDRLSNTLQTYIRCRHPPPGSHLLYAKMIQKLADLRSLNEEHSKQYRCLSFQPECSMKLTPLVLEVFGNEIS", "assay": "Agonist activity at VDR (unknown origin) expressed in HEK293 cells co-transfected with pGL4.27-SPP3-Luc and CMV-hRXRalpha and pCMX-Renilla plasmids after 24 hrs by dual luciferase reporter gene assay", "assay_type": "cell-based", "details": "filed as agonist, dose 0.0001-1 µM", "outline": "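HEK293 cells in 48-well plates were transfected per well with 40 ng TK-Spp×3-LUC reporter, 20 ng pCMX-Renilla, 30 ng pENTER-CMV-hRXRα and 100 ng pCMX-VDR using Lipofectamine 2000. Compounds were added 8 h post-transfection, and dual-luciferase activity was read 24 h later. Firefly signal was normalised to Renilla. The experiment was run three times.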"}, "[11]": {"test_system": "DSL-6A/C1", "assay": "Potentiation of gemcitabine-induced antitumor activity against luciferase-tagged rat DSL-6A/C1 cells and GFP-tagged LTC-14 cells co-inoculated in orthotropic xenograft BALB/c nude mouse model of pancreatic cancer assessed as decrease in density of tumor tissue at 500 ug/kg, ip administered once every 3 days for 12 days coadministered with gemcitabine at 100 mg/kg and measured after 3 days post last dose by hematoxylin and eosin staining based assay", "assay_type": "functional, organism-based", "details": "dose 500.0 µg/kg, time 12.0 day", "outline": "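In the same orthotopic co-inoculation model, mice received gemcitabine 100 mg/kg ip every 3 days plus compound 500 μg/kg ip for 12 days. Animals were sacrificed 3 days after the last dose. Pancreatic tumour sections were stained with H&E for tissue structure and with Masson's trichrome for collagen deposition, imaged at ×100.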"}, "[12]": {"test_system": "Mus musculus", "assay": "Inhibition of GFP-tagged rat LTC-14 cells activation in BALB/c nude mouse xenografted along with luciferase-tagged DSL-6A/C1-Luc cells assessed as reduction in alpha-smooth muscle actin expression in tumor at 500 ug/kg, ip administered once every 3 days for 12 days coadministered with gemcitabine at 100 mg/kg by DAPI staining based laser confocal scanning microscopy", "assay_type": "functional, organism-based", "details": "dose 500.0 µg/kg, time 12.0 day", "outline": "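Tumours were taken from orthotopic co-inoculated nude mice given gemcitabine 100 mg/kg plus compound (500 μg/kg) or calcipotriol (60 μg/kg) ip for 12 days. Sections were fixed in 4% PFA, permeabilised with 0.5% Triton X-100 and blocked in 5% BSA. They were incubated with anti-α-SMA overnight at 4 °C, then an Alexa Fluor 594 secondary for 1 h at 37 °C, DAPI-counterstained and imaged by confocal microscopy.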"}, "[13]": {"assay": "Toxicity in orthotropic xenograft BALB/c nude mouse model of pancreatic cancer co-inoculated with rat DSL-6A/C1-Luc cells and LTC-14-GFP cells assessed as hypercalcemia at 500 ug/kg, ip administered once every 3 days for 12 days coadministered with gemcitabine at 100 mg/kg and measured after 3 days post last dose", "assay_type": "organism-based", "details": "in vivo, 0.5 mg/kg, 288 h, dose 500 µg/kg, time 12 day", "outline": "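Orthotopic DSL-6A/C1-luci/LTC-14-GFP nude mice received gemcitabine 100 mg/kg plus compound 500 μg/kg ip for 12 days. They were sacrificed 3 days after the final dose, and serum was collected for biochemical analysis to assess hypercalcemia.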"}}, "note": "Activity calls are given as the source filed them. Unless noted, the rule behind the calls is not given here."}
{"compound": "CCn1cc(C(CC)(CC)c2ccc(OCC(C)O)c(C)c2)cc1C(=O)NCCN1CCN(C)CC1", "note": "(stereo not drawn)", "values": [{"measurement": "inhibition", "setting": "[1]", "value": "Active"}, {"measurement": "inhibition", "setting": "[2]", "value": "Active"}, {"measurement": "inhibition", "setting": "[3]", "value": "Active"}, {"measurement": "inhibition", "setting": "[4]", "value": "Active"}, {"measurement": "inhibition", "setting": "[5]", "value": "Active"}, {"measurement": "inhibition", "setting": "[6]", "value": "Active"}, {"measurement": "Activity", "setting": "[7]", "value": "Active"}, {"measurement": "Activity", "setting": "[8]", "value": "inactive"}, {"measurement": "inhibition", "setting": "[9]", "value": "Active"}, {"measurement": "Activity", "setting": "[10]", "value": "Dose-dependent effect"}, {"measurement": "Activity", "setting": "[11]", "value": "Active"}, {"measurement": "inhibition", "setting": "[12]", "value": "Active"}, {"measurement": "Activity", "setting": "[13]", "value": "Non-Toxic"}]}
